From ChEMBL document CHEMBL1127621, “Electron-deficient DNA-intercalating agents as antitumor drugs: aza analogues of the experimental clinical agent N-[2-(dimethylamino)ethyl]acridine-4-carboxamide” (J Med Chem, 1994)
Activity calls are given as the source filed them. The rule behind the calls is not given here.

Assays:
Nucleic Acid = experiment: Inhibitory concentration against ethidium bromide binding to [poly(dA-dT)] [poly(dA-dT)]; format: nucleic-acid assay
Procedure, shortened: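 Fluorometric ethidium displacement using poly[d(A-T)]. C50 is the micromolar ligand concentration that displaces 50% of previously bound ethidium. For intercalators it is inversely proportional to the ligand–DNA association constant.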

Mus musculus [1] = experiment: Percentage increase in lifespan of P388 tumor-bearing mice compared with tumor-bearing controls at optimal dose of 150 mg/kg/day; NA = Not active; format: functional, organism-based
Procedure, shortened: (§1)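 Mice were inoculated ip with 10^6 P388 leukemia cells. Drug was given ip on days 1, 5 and 9 in 0.1 mL of 30% v/v EtOH-water, with dose in mg/kg/day. Optimal dose was determined, and ILS is the % lifespan increase over tumor-bearing controls at that dose.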

P388 = experiment: Inhibition of P388 leukemia cells growth in culture; format: functional, cell-based; settings: Mus musculus
Procedure, shortened: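 P388 leukemia cells in exponential growth were exposed to drug for 70 h. IC50 is the micromolar concentration that reduces cell growth to 50% of control values.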

Mus musculus [2] = experiment: Percentage increase in lifespan of P388 tumor-bearing mice compared with tumor-bearing controls at optimal dose of 65 mg/kg/day; format: functional
Mus musculus [3] = experiment: Percentage increase in lifespan of P388 tumor-bearing mice compared with tumor-bearing controls at optimal dose of 65 mg/kg/day; NA= Not active; format: functional, organism-based; procedure, shortened: as §1
Mus musculus [4] = experiment: Optimal dose required to inhibit P388 leukemia cells when administered intraperitoneally in mice; format: functional; procedure, shortened: as §1
Mus musculus [5] = experiment: Percentage increase in lifespan of P388 tumor-bearing mice compared with tumor-bearing controls at optimal dose of 65 mg/kg/day; NA=Not active; format: functional, organism-based; procedure, shortened: as §1

SMILES | C50 (Nucleic Acid) [µM] | ILS (Mus musculus [1]) | IC50 (P388) [µM] | ILS at 65 mg/kg/day (Mus musculus [2]) [%] | ILS (Mus musculus [3]) | OD (Mus musculus [4]) [mg/kg/day] | ILS (Mus musculus [5])
CN(C)CCNC(=O)c1cccc2c(O)c3cccnc3nc12 | 27.7 | inactive | 5.5 |  |  |  | 
CN(C)CCn1c(=O)c2cccc3c(=O)c4ccncc4n(c1=O)c32 | 10.7 |  | > 40 |  |  |  | 
CN(C)CCNC(=O)c1ccc([N+](=O)[O-])c2cc3cnccc3nc12 | 4.4 |  | 5 |  |  |  | 
CN(C)CCNC(=O)c1cccc2cc3ncccc3nc12 | 11.1 |  | 4.4 | 48 |  |  | 
C(=N/NC1=NCCN1)/c1cccc2cc3cccnc3nc12 | 5 |  | 12 |  |  |  | 
CN(C)CCNC(=O)c1cc([N+](=O)[O-])cc2c(O)c3cccnc3nc12 | 11 |  | 1.3 |  |  |  | 
CN(C)CCNC(=O)c1cccc2c(O)c3cc([N+](=O)[O-])ccc3nc12 | 5.9 |  | 3.5 |  |  |  | 
CN(C)CCNC(=O)c1ccc([N+](=O)[O-])c2cc3ncccc3nc12 | 3.1 |  | 0.085 |  | inactive | 45 | 
C[N+](C)(C)CC(=O)N/N=C\c1cccc2cc3cccnc3nc12 | 11.1 |  | 1.65 |  | inactive | 65 | 
CN(C)CCNC(=O)c1cccc2c(O)c3cccc([N+](=O)[O-])c3nc12 | 2.4 |  | 0.083 | 65 |  | 45 | 
CN(C)CCNC(=O)c1ccc([N+](=O)[O-])c2c(O)c3cccnc3nc12 | 10.4 |  | 0.018 | 31 |  | 65 | 
C[N+](C)(C)CC(=O)N/N=C\c1cccc2c(O)c3cccnc3nc12 | 7.3 |  | > 40 |  |  |  | 
CN(C)CCNC(=O)c1cc([N+](=O)[O-])cc2c(O)c3ccccc3nc12 | 4.5 |  | 0.91 |  | inactive | 45 | 
CN(C)CCNC(=O)C1=CC=C([N+](=O)[O-])C2C(=O)c3ccccc3N=C12 (stereo unspecified) | 23 |  | 0.55 |  |  |  | 
CN(C)CCNC(=O)c1cccc2c(O)c3cnccc3nc12 |  |  | > 40 |  |  |  | 
CN(C)CCNC(=O)c1cccc2c(O)c3ccncc3nc12 | 18.5 |  | > 40 |  |  |  | 
C(=N/NC1=NCCN1)/c1cccc2cc3ncccc3nc12 | 5.4 |  | 3.3 |  | inactive | 45 | 
CN(C)CCNC(=O)c1ccc([N+](=O)[O-])c2cc3cccnc3nc12 | 2.1 |  | 0.15 |  | inactive | 20 | 
C(=N/NC1=NCCN1)/c1cccc2cc3cnccc3nc12 | 6.6 |  | 12.3 |  |  |  | 
CN(C)CCNC(=O)c1cccc2c(=O)c3ccccc3[nH]c12 | 15 | inactive | 1.7 |  |  |  | 
Oc1c2cccnc2nc2c(/C=N\NC3=NCCN3)cccc12 | 4 |  | 22 |  |  |  | 
CN(C)CCNC(=O)c1cccc2cc3ccncc3nc12 | 4.6 |  | 8.3 |  |  |  | 
C(=N/NC1=NCCN1)/c1cccc2cc3ccncc3nc12 | 5.9 |  | 25 |  |  |  | 
CN(C)CCNC(=O)c1cccc2c(O)c3ccc([N+](=O)[O-])cc3nc12 | 4.1 |  | 1.2 |  | inactive | 65 | 
CN(C)CCNC(=O)c1cccc2cc3ccccc3nc12 | 5 |  | 0.11 | 91 |  |  | 
CN(C)CCNC(=O)c1ccc([N+](=O)[O-])c2c(O)c3cnccc3nc12 | 6.2 |  | 1 |  |  |  | 
CN(C)CCNC(=O)c1cccc2cc3cccnc3nc12 | 7.6 |  | 0.49 |  |  |  | inactive
Oc1c2cccc(/C=N\NC3=NCCN3)c2nc2cccnc12 | 9.6 |  | > 40 |  |  |  | 
